The list is not random: actives were taken first. Their share in the collection is about 2.1%.
miR122 inh = inhibitors of miR-122 in Huh7 cells. activation (reporter increase), % at 12.5 µM. Huh7 miR-122 Renilla luciferase sensor, 48 h; neutral wells = 0, positive control = 100. 340,000 compounds, 0.3% hits;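 active means mean replicate activation score at least 90 and every replicate individually at or above 90; inconclusive means only one of the two criteria met; inactive means neither criterion met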;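 further: higher luciferase means less miR-122 activity so hits act as miR-122 inhibitors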
SR-BI uptake up = SR-BI HDL lipid transfer activation; CHO ldlA[mSR-BI] cells, DiI-HDL uptake fluorescence, 3 h; 100 = double the neutral-control signal; activation, % at 12.5 µM; 320,000 compounds, 0.096% hits; AID 504775;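 active means mean replicate activation of at least 60% and every replicate at or above 60%; inconclusive means mean or all-replicate condition met, but not both; inactive means mean below 60% and not all replicates reaching 60%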
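Assay system: CHO ldlA[mSR-BI] cells, LDL receptor-null, SR-BI overexpressing; medium: Ham's F12 with 0.5% BSA, HEPES 25 mM, pH 7.4; also added: DiI-HDL 10 µg/mL; timing: 3 h uptake period with compound, 37 °C; signal: DiI fluorescence, bottom read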
ARNT-TACC3 inh = disrupts binding between human ARNT and TACC3; Q9Y6A5; AlphaScreen His-ARNT PAS-B/GST-TACC3 binding, luminescence; TACC3 fragment carries E629A point mutation; inhibition, % at 9.99 µM; 390,000 compounds, 0.66% hits; AID 623870;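 active means mean inhibition of replicates at least 50% and at least half of replicates each reaching 50%; inconclusive means half or more replicates reach 50% but mean below 50%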
CAL PDZ FP-1 = inhibitors of human CAL PDZ peptide binding | Q9HD26 | purified CAL PDZ, TMR-peptide fluorescence polarization, 1 h | inhibition, % at 24.9 µM | 300,000 compounds, 0.92% hits | AID 602252;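 active means mean inhibition of at least 30% with at least half of replicates also reaching 30%; inconclusive means no clear call, values can overlap the other calls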
SR-BI DiI inh = blocks mouse SR-BI lipid uptake from DiI-HDL | Q61009 | ldlA[mSR-BI] CHO cells, DiI-HDL uptake fluorescence, 3 h | inhibition, % at 12.5 µM | 320,000 compounds, 0.96% hits;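 active means mean replicate inhibition of at least 70% and a set share of replicates each scoring 70 or more; inconclusive means meets just one of the two criteria; inactive means fails both criteria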
Target sequence (Q61009 whole entry, looked up): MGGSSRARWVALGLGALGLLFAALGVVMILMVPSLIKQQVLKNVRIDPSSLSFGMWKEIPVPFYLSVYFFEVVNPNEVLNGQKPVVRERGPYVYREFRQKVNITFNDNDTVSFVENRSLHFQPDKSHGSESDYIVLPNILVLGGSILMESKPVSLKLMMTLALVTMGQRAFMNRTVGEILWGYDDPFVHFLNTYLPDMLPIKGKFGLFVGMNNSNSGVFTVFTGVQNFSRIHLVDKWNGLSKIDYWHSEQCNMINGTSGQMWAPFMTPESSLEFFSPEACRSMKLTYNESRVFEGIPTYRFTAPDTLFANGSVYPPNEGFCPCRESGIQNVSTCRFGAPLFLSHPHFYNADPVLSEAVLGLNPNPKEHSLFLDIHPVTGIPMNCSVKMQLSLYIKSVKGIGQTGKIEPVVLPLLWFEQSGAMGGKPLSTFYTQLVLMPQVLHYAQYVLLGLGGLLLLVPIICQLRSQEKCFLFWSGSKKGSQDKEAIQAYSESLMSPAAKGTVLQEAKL
CAL PDZ FP-2 = inhibitors of human CAL PDZ peptide binding | inhibition, % at 20 µM | 330,000 compounds, 0.02% hits | purified CAL PDZ, TMR-peptide fluorescence polarization, 1 h;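 active means highest replicate inhibition of at least 40%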
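Read-out basis: mP drop reported as inhibition | Assay system: Tagged CAL PDZ protein CerCALP, purified | Benchmarks: Unlabelled peptide for full inhibition, DMSO wells as neutral | Schedule: 1 h incubation at room temperature before polarization reading | Buffer or medium: Sodium phosphate/NaCl buffer pH 7.4 with TCEP, IgG, Thesit | Doses: Single point, 20 µM | Measured by: Fluorescence polarization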
Each line names hits and unclear results; the compound was inactive in the other large screens.

O=C(Nc1nc2ccccc2s1)c1ccc([N+](=O)[O-])o1	none (no result: miR122 inh)
C[C@@H]1CN([C@@H](C)CO)C(=O)c2cccc(NS(C)(=O)=O)c2O[C@@H]1CN(C)Cc1ccc(C(=O)Nc2ccccc2N)cc1	none (no result: SR-BI uptake up, CAL PDZ FP-1, SR-BI DiI inh, CAL PDZ FP-2)
O=C(NCC[C@@H]1CC[C@H](NC(=O)C2CCCC2)[C@@H](CO)O1)c1cc(Cl)cc(Cl)c1	none (no result: SR-BI uptake up, CAL PDZ FP-1, SR-BI DiI inh, CAL PDZ FP-2)
CO[C@@H]1CN(C)C(=O)c2cc(NS(=O)(=O)c3ccc(C)cc3)ccc2OC[C@H](C)NC[C@@H]1C	none (no result: SR-BI uptake up, CAL PDZ FP-1, SR-BI DiI inh, CAL PDZ FP-2)
C[C@H](CO)N1C[C@H](C)[C@H](CN(C)Cc2ccc(C(=O)Nc3ccccc3N)cc2)Oc2ccc(NC(=O)c3ccncc3)cc2CC1=O	none (no result: SR-BI uptake up, CAL PDZ FP-1, SR-BI DiI inh, CAL PDZ FP-2)
O=C(O)c1ccc(N/N=C/C=C/c2ccccc2[N+](=O)[O-])cc1	none
C[C@@H]1CCCCO[C@@H](CN(C)Cc2ccccc2)[C@@H](C)CN([C@@H](C)CO)C(=O)c2cc(NS(=O)(=O)c3ccc(Cl)cc3)ccc2O1	none (no result: SR-BI uptake up, CAL PDZ FP-1, SR-BI DiI inh, CAL PDZ FP-2)
COCCNC(=S)Nc1cc2oc3ccccc3c2cc1OC	CAL PDZ FP-1 31.3, SR-BI DiI inh 92.6
O=C(CSc1nnc(-c2cccnc2)o1)Nc1nccs1	ARNT-TACC3 inh 50
CCNC(=O)C[C@@H]1CC[C@@H]2[C@@H](COc3ccc(NC(=O)Nc4cccc(C)c4)cc3C(=O)N2C)O1	none (no result: SR-BI uptake up, CAL PDZ FP-1, SR-BI DiI inh, CAL PDZ FP-2)
CN(C)c1ccc(C(=O)Nc2nc3c(s2)CCCC3)cc1	SR-BI DiI inh 84 (no result: CAL PDZ FP-1)
Clc1ccc2nc3ccccn3c2c1	CAL PDZ FP-1 53.4
Cc1cccc(Nc2nc(N)c([N+](=O)[O-])c(NCCO)n2)c1	CAL PDZ FP-1 47
O=C(COC(=O)c1ccc([N+](=O)[O-])s1)NNC(=O)c1ccccc1	ARNT-TACC3 inh 42 (no result: miR122 inh)
Cc1cccc(N(CC(=O)NCc2ccc3c(c2)OCO3)C(=O)CCC(=O)Nc2ccccn2)c1C	CAL PDZ FP-1 92
COc1ccc(NC(=O)Nc2ccc3c(c2)CC(=O)N([C@@H](C)CO)C[C@@H](C)[C@H](CN(C)C)O3)cc1	none (no result: SR-BI uptake up, CAL PDZ FP-1, SR-BI DiI inh, CAL PDZ FP-2)
Cc1cccc(C)c1NC(=S)NCc1ccccc1	none
O=S(=O)(c1ccc(Br)cc1)c1nc(-c2ccco2)oc1NCCCn1ccnc1	ARNT-TACC3 inh 64.0
Cc1ccc(S(=O)(=O)N(C)C[C@@H]2Oc3ccc(N(C)C)cc3CC(=O)N([C@@H](C)CO)C[C@H]2C)cc1	none (no result: SR-BI uptake up, CAL PDZ FP-1, SR-BI DiI inh, CAL PDZ FP-2)
Nc1nc(NCC2CCCO2)nc(Nc2ccccc2)c1[N+](=O)[O-] (stereo not drawn)	none
COC(=O)c1ccc(NC(=O)c2cccc(NC(=O)c3ccccc3)c2)cc1	SR-BI DiI inh 73
Cc1ccc(S(=O)(=O)Nc2cccc3c2O[C@@H](CN(C)S(=O)(=O)c2ccc(F)cc2)[C@@H](C)CN([C@@H](C)CO)C3=O)cc1	none (no result: SR-BI uptake up, CAL PDZ FP-1, SR-BI DiI inh, CAL PDZ FP-2)
COc1cc(C(=O)NCCC(C)C)c([N+](=O)[O-])cc1OC	SR-BI DiI inh 82
C[C@@H]1CN([C@@H](C)CO)C(=O)c2cc(NC(=O)Nc3ccc4c(c3)OCO4)ccc2O[C@@H](C)CCCCO[C@@H]1CN(C)S(=O)(=O)c1cn(C)cn1	none (no result: SR-BI uptake up, CAL PDZ FP-1, SR-BI DiI inh, CAL PDZ FP-2)
Cc1ccc(CNC(=O)C(c2ccccc2)c2ccccc2)cc1	CAL PDZ FP-1 94 (no result: miR122 inh)
CN(CC(=O)Nc1ccccc1Cl)C(=O)COC(=O)c1cccs1	none
COc1cccc(C(=O)COC(=O)c2ccc(NC(C)=O)cc2)c1	CAL PDZ FP-1 53 (no result: miR122 inh)
CCCNC(=O)[C@H]1[C@H](CO)[C@H]2Cn3c(ccc(-c4ccncc4)c3=O)[C@@H]1N2CC1CC1	none (no result: SR-BI uptake up, ARNT-TACC3 inh, CAL PDZ FP-1, SR-BI DiI inh, CAL PDZ FP-2)
COCN(C#N)c1nc(N(C)C)nc(N(C)C)n1	CAL PDZ FP-1 97 (no result: miR122 inh)
C[C@H]1CN([C@@H](C)CO)C(=O)c2cccc(NC(=O)Nc3ccc4c(c3)OCO4)c2O[C@H]1CN(C)C(=O)Nc1cccc2ccccc12	none (no result: SR-BI uptake up, ARNT-TACC3 inh, CAL PDZ FP-1, SR-BI DiI inh, CAL PDZ FP-2)
O=C(O)C1CC=CCC1C(=O)NC12CC3CC(CC(C3)C1)C2 (stereo not drawn)	CAL PDZ FP-1 67
O=C(O)COc1ccccc1/C=N/NC(=O)c1cc(-c2ccc(F)cc2)nc2ccccc12	ARNT-TACC3 inh 47.0
OCCC#Cc1ccc(CN2CCN(C3CCCCC3)C(CCO)C2)cc1 (stereo not drawn)	none (no result: miR122 inh)
CC(=O)N1CCN(S(=O)(=O)c2cccc(C(=O)OCC(=O)N(Cc3ccccc3)C(C)(C)C)c2)CC1	none
CCN(CC)CC(O)Cn1c(C)c(-c2ccccc2)c2cc([N+](=O)[O-])ccc21 (stereo not drawn)	SR-BI DiI inh 89 (no result: CAL PDZ FP-2)

Screening data from PubChem.
